# Reference: article PMC5280578 (Journal of neurosurgery, 2016)
# Where “and” joins values, the source holds several entries; their conditions need not be identical. Identical values can stand only once. Like-named read-outs stand apart in the source and are kept apart here.
# Columns and labels:
# [1] = tested on: GBM flank xenografts; conditions: ISA27 alone; cited from earlier work
# [2] = tested on: U87-MG cells; conditions: in vitro; cited from earlier work
# [3] = tested on: U87-MG flank xenografts; assay: Efficacy in ectopic U87-MG flank xenografts; format: in vivo, NSG mice; conditions: 5 mg/kg TMZ, 100 mg/kg nutlin3; 2 treatment cycles
# Procedure, shortened: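 NSG mice received 4 × 10^6 U87-MG cells in the right flank. At approximately 150 mm3, tumor-bearing mice were randomized into cohorts of 6–8. Dosing was oral: vehicle, 5 mg/kg TMZ, 100 mg/kg racemic nutlin3, or the combination, for 2 treatment cycles. Caliper measurements were taken twice weekly, and volume = (α2 × β)/2 (α shorter, β longer dimension). Data are mean ± SEM.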
# [4] = tested on: U87-MG cells; assay: Western blot analysis of target proteins and cell cycle markers; format: cell-based, human
# Procedure, shortened: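 U87-MG cells were treated with vehicle, 25 μM TMZ, 5 μM nutlin3a, or the combination for 24 h or 72 h. RIPA lysates were resolved on 4–20% SDS-PAGE and transferred to nitrocellulose. Primary antibodies were used at 1:1000 and HRP secondaries at 1:5000, with chemiluminescent film detection. Densitometry was normalized to loading control and expressed relative to vehicle. Six independent experiments at 24 h; two at 72 h.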
# [5] = tested on: GBM10 intracranial tumors; assay: Survival in orthotopic intracranial GBM10 xenograft model; format: in vivo, NSG mice
# [6] = tested on: GBM10 flank tumors; assay: Western blot analysis of GBM10 flank tumor lysates; format: in vivo, NSG mice; conditions: 66 mg/kg TMZ, 100 mg/kg nutlin3a, 3 consecutive days; for MDM2 and p53 levels in tumors: 2 hours after last dose
# Procedure, shortened: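 NSG mice received 5 × 10^6 GBM10 cells in the right flank. At approximately 200 mm3, mice were dosed orally for 3 consecutive days with vehicle, 66 mg/kg TMZ, 100 mg/kg nutlin3a (methylcellulose/Tween 80), or the combination. Tumors were harvested 2 h after the last dose. Lysates were made in RIPA buffer with protease/phosphatase inhibitors, run on 4–20% SDS-PAGE, and transferred to nitrocellulose. Detection was by HRP-chemiluminescence, with densitometry normalized to loading control.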
# [7] = format: in vivo, NSG mice; conditions: peripheral blood, three cycles
# [8] = Nutlin3a concentrations in normal brain and intracranial tumor tissue; format: in vivo, NSG mice; conditions: 100 mg/kg nutlin3a; 4 hours
# Procedure, shortened: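 NSG mice carried GBM10, GBM43 or SK28 melanoma cells implanted stereotactically in the right cerebral hemisphere. At 21 days post-implantation, mice received 100 mg/kg nutlin3a orally; tumor-free mice were dosed likewise. After 4 h, plasma and brains were collected and the tumor area was excised. Samples were frozen at −80°C, extracted by liquid-liquid extraction, and assayed by HPLC-MS/MS. Each point is one mouse.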
# [9] = tested on: GBM10 cells; assay: Matrigel invasion assay; format: cell-based, human; conditions: 25 μM TMZ, 10 μM nutlin3a; 8 hours
# [10] = tested on: GBM10 cells; assay: Wound-healing assay; format: cell-based, human; conditions: 25 μM TMZ, 10 μM nutlin3a; 12 hours
# Procedure, shortened: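 GBM10 monolayers at 80–90% confluence were scratched with a pipette tip. Debris was washed off with medium, cells were rinsed in serum-free DMEM, and the gap was photographed at hour 0. Cells were then cultured in DMEM with 10% FBS containing vehicle, 25 μM TMZ, 10 μM nutlin3a, or the combination for 12 h. The marked gap was imaged every 2 h and its width measured. Three repeats.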
# [11] = murine bone marrow; cited from earlier work
# [12] = Dose-response curves of nutlin enantiomers; conditions: nutlin3a vs nutlin3b; data not shown
# [13] = tested on: U87-MG cells; assay: Apoptosis assay; format: cell-based, human; conditions: 25 μM TMZ, 1.25 or 5 μM nutlin3a; Day 5 posttreatment
# Procedure, shortened: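 U87-MG cells were treated with vehicle, 25 μM TMZ, 1.25 or 5 μM nutlin3a (DMSO stock diluted in medium), or TMZ/nutlin3a combinations. TMZ was dissolved in PBS or medium and used immediately. On Day 5 post-treatment, cells were stained with Annexin V-FITC and 7-AAD. Early apoptotic and late apoptotic/necrotic fractions were quantified by flow cytometry.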
# [14] = tested on: GBM10 cells; assay: Western blot analysis of target proteins and cell cycle markers; format: cell-based, human
# Procedure, shortened: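 Cultured GBM10 cells were treated with vehicle, 25 μM TMZ, 10 μM nutlin3a, or the combination for 72 h (cell-cycle markers). A second set received 200 μM TMZ plus 2 μM nutlin3a for 24, 48 or 72 h. RIPA lysates were run on 4–20% SDS-PAGE and transferred to nitrocellulose. Primary antibodies were used at 1:1000 and HRP secondaries at 1:5000, with chemiluminescent detection. Densitometry was normalized to loading control relative to vehicle (24 h: 3 independent experiments).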
# [15] = Pharmacokinetic analysis of nutlin3 in NSG mice; format: in vivo
# Procedure, shortened: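 Racemic nutlin3 was given orally to NSG mice. Plasma was collected, flash-frozen and kept at −80°C. Drug was recovered by liquid-liquid extraction and quantified by HPLC-MS/MS (API 4000) to derive pharmacokinetic parameters.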
# [16] = Nutlin3 concentration in U87-MG flank xenografts; format: in vivo, NSG mice; conditions: 4 hours postadministration
# Procedure, shortened: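 Tumors from NSG mice bearing U87-MG flank xenografts were collected 4 h after oral nutlin3 dosing. A vehicle-treated tumor served as background control. Samples were flash-frozen and stored at −80°C. Nutlin3 was recovered by liquid-liquid extraction and quantified by HPLC-MS/MS (API 4000), with caylin as internal standard. Two tumor samples were analyzed.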
# [17] = rats; administration for 10 days; effects reversible; cited from earlier work
# [18] = monkeys; administration for 10 days; effects reversible; cited from earlier work
# [19] = 25 μM TMZ, 5 μM nutlin3a, 24 hours
smiles,measurement,setting,value
O=C1[C@@H]2CS[C@@]3(C(=O)Nc4ccccc43)N2C(=O)N1Cc1ccc(Cl)cc1 [ISA27],Growth of GBM flank xenografts,[1],inhibited growth
same,Interaction with TMZ to kill U87-MG cells,[2],synergized
"Cn1nnc2c(C(N)=O)ncn2c1=O [TMZ, temozolomide]",Tumor growth / tumor volume compared with vehicle,[3],significant decrease in tumor volume
same,"Levels of total p53, p53 (S15) and MDM2",[4]; [19],increased
same,APE1 level,[4]; 72 hours,decreased
same,Survival compared with vehicle or nutlin3a,"[5]; 66 mg/kg TMZ once daily, 100 mg/kg nutlin3a, 2 cycles, p < 0.05",significantly increased
same,Increase in survival compared with vehicle-treated mice,[5]; three 5-day cycles,approximately 13%
same,p53 (S15) levels in tumors,[6],increased
same,MDM2 and p53 levels in tumors,[6],increased
same,White and red blood cell counts compared with vehicle-treated mice,[7]; Day 30 and Day 43,significant decrease
same,Platelets,[7]; Day 30 only,significantly decreased
COc1ccc(C2=N[C@@H](c3ccc(Cl)cc3)[C@@H](c3ccc(Cl)cc3)N2C(=O)N2CCNC(=O)C2)c(OC(C)C)c1 [nutlin3a],Nutlin3a levels in brain tumor tissues versus normal brain tissue,[8],higher levels
same,"Cell cycle arrest by cell cycle–specific markers (pRb S780, pHH3, TopoIIα)","[4]; 5 μM nutlin3a, 25 μM TMZ, 72 hours",arrested in G0/G1
same,"Levels of total p53, p53 (S15) and MDM2",[4]; [19],increased
same,p21 levels,[4]; [19],increased
same,APE1 level,[4]; 72 hours,decreased
same,GBM10 invasion,[9],significantly inhibited
same,GBM10 migration,[10],significantly inhibited
same,"Survival of mice with intracranial GBM tumors, single agent","[5]; 100 mg/kg nutlin3a twice daily, 2 consecutive 5-day cycles",did not increase survival
same,MDM2 and p53 levels in tumors,[6],increased
same,Nutlin3a detected in bone marrow,[11],low levels
same,Relative potency of enantiomers,[12],more potent enantiomer
same,Early and late apoptotic/necrotic cells compared with control or TMZ alone,[13],significant increases
same,"Cell cycle arrest by cell cycle–specific markers (pRb S780, pHH3, TopoIIα)","[14]; 10 μM nutlin3a, 25 μM TMZ, 72 hours",arrested in G0/G1
same,MDM2 and p21 levels,"[14]; 200 μM TMZ, 2 μM nutlin3a, 24 hours",significantly increased
COc1ccc(C2=N[C@@H](c3ccc(Cl)cc3)[C@@H](c3ccc(Cl)cc3)N2C(=O)N2CCNC(=O)C2)c(OC(C)C)c1 [nutlin3],Tumor growth / tumor volume compared with vehicle,[3],significantly slowed tumor growth
same,Cmax,"[15]; NSG, mouse, in vivo, po",20400 ng/mL and 37 µM
same,Tmax,"[15]; NSG, mouse, in vivo, po",1 h
same,Vd/F,"[15]; NSG, mouse, in vivo, po",0.113 L
same,half-life,"[15]; NSG, mouse, in vivo, po",4.5 h
same,Cl/F,"[15]; racemic nutlin3, NSG mice",0.29 mL/min
same,Nutlin3 in U87-MG flank xenografts,[16],detected
CCOc1cc(C(C)(C)C)ccc1C1=N[C@@](C)(c2ccc(Cl)cc2)[C@@](C)(c2ccc(Cl)cc2)N1C(=O)N1CCN(CCCS(C)(=O)=O)CC1 [RG7112],Platelet production,[17],decreased platelet production
same,Platelet production,[18],decreased platelet production
